Source: ChEMBL document CHEMBL3112577, “Discovery of novel chiral diazepines as bombesin receptor subtype-3 (BRS-3) agonists with low brain penetration” (Bioorg Med Chem Lett, 2014)
Values after ≈ are worked out from the molar mass of the structure shown.

Experiments:
[1] = target: T1, Bombesin receptor subtype-3 (Mus musculus, UniProt O54798); experiment: Agonist activity at mouse BRS-3 expressed in CHOK1 cells after 1 hr by HTRF assay; format: cell-based, CHO-K1
T1 sequence (O54798 whole entry): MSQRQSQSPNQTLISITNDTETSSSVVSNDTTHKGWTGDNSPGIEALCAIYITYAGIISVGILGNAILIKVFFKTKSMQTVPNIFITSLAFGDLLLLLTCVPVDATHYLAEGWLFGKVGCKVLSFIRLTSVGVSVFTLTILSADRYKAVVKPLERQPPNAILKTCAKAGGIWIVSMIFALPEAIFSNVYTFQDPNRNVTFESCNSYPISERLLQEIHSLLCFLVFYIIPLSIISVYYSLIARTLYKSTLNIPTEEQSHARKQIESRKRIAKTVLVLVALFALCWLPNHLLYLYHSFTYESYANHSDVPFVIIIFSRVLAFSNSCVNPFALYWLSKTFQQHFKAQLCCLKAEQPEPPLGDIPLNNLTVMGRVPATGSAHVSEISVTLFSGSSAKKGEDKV
Procedure, shortened: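 CHO-K1 cells stably expressing mouse BRS-3 were plated at 200,000 cells/well and grown 24 h at 37 °C in CO₂. Compounds in HAM with 0.1% BSA plus 20 mM LiCl were added for 1 h at 37 °C. IP1 was detected by HTRF with d2-IP1 and cryptate anti-IP1 antibody after overnight at 4 °C in the dark, read as the 665/620 nm ratio and converted with on-plate IP1 standards. EC50 came from a nonlinear curve fit, averaged over at least 3 runs.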

[2] = target: T2, Bombesin receptor subtype-3 (Homo sapiens, UniProt P32247); experiment: Agonist activity at human BRS-3 expressed in CHOK1 cells after 1 hr by HTRF assay; format: cell-based, CHO-K1
T2 sequence (P32247 whole entry): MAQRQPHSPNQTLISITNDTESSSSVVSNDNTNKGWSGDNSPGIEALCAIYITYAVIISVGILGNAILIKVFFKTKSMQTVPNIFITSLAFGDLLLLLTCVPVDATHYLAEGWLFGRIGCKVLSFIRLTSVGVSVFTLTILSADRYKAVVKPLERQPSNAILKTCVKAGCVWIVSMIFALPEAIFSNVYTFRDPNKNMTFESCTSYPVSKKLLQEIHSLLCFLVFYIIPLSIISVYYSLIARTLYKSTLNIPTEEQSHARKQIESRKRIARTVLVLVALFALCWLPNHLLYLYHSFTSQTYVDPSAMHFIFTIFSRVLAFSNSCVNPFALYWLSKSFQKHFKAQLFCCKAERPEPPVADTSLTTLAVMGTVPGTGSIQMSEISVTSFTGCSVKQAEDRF

[3] = Octanol-phosphate buffered saline distribution coefficient, log D of the compound at pH 7.4; format: physicochemical
Procedure, shortened: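 LogD was measured as partitioning between 1-octanol and phosphate-buffered saline at pH 7.4.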

[4] = Ratio of drug level in brain to plasma of mouse at 30 mg/kg, po after 2.5 hrs; format: ADME, organism-based; parameters: dose 30 mg/kg, route oral
Procedure, shortened: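 Mice given a single oral dose of 30 mg/kg. Brain and plasma concentrations were measured 2.5 h after dosing, and Kp brain was taken as the brain-to-plasma concentration ratio.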

[5] = Half life in mouse at 10 mg/kg, po; format: ADME, organism-based; parameters: dose 10 mg/kg, route oral; settings: in vivo
Procedure, shortened: (§1)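 Two mice per compound given 10 mg/kg orally in DMA/PG/(20%HPbCD/saline) 10/10/80; values are the average of the 2 mice.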

[6] = Metabolic stability in mouse liver microsomes assessed as compound remaining after 0.5 hrs; format: ADME, Microsome; settings: read-out: Stability
Procedure, shortened: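 Compound was incubated 0.5 h with mouse liver microsomes and the percentage of parent remaining was reported.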

[7] = AUC in mouse at 10 mg/kg, po; format: ADME, organism-based; parameters: dose 10 mg/kg, route oral; settings: plasma; procedure, shortened: as §1
[8] = Cmax in mouse at 10 mg/kg, po; format: ADME, organism-based; parameters: dose 10 mg/kg, route oral; settings: in vivo; procedure, shortened: as §1
[9] = Fraction unbound in mouse plasma; format: ADME, cell-free
[10] = Solubility of the compound in JP1; format: physicochemical
[11] = Solubility of the compound in JP2; format: physicochemical

Row | SMILES | EC50 [1] | EC50 [2] | logD [3] | also measured
1 | CC(C)(O)c1nc(-c2cccc3c2N(S(=O)(=O)c2ccc(OC(F)(F)F)cc2)Cc2ccc(C(F)(F)F)nc2N3)no1 | 22 nM | 1.4 nM | – | –
2 | CC(C)C1CN(Cc2ccccc2)c2ccccc2CN1C(=O)Nc1cccc(N2CCOCC2)c1 (stereo not given) | 34 nM | 131 nM | – | –
3 | CC(=O)N1Cc2ccccc2N(Cc2ccccc2)CC1C(C)C (stereo not given) | 256 nM | 916 nM | – | –
4 | Cc1ccc(Oc2cccc(CC(=O)N3CCNc4nc(C(F)(F)F)ccc4C3)c2)cn1 | 2.8 nM | 9.5 nM | 3.6 | –
5 | COc1cccc(CC(=O)N2CCNc3nc(C(F)(F)F)ccc3C2)c1 | 1780 nM | 2040 nM | – | –
6 | CCOc1cccc(CC(=O)N2CCNc3nc(C(F)(F)F)ccc3C2)c1 | 1210 nM | 2050 nM | – | –
7 | CC(C)Oc1cccc(CC(=O)N2CCNc3nc(C(F)(F)F)ccc3C2)c1 | 569 nM | 381 nM | – | –
8 | CCCCOc1cccc(CC(=O)N2CCNc3nc(C(F)(F)F)ccc3C2)c1 | 52 nM | 59 nM | – | –
9 | CC(C)COc1cccc(CC(=O)N2CCNc3nc(C(F)(F)F)ccc3C2)c1 | 62 nM | 70 nM | 4.3 | –
10 | CC(C)(C)COc1cccc(CC(=O)N2CCNc3nc(C(F)(F)F)ccc3C2)c1 | 121 nM | 199 nM | – | –
11 | O=C(Cc1cccc(OC2CCCC2)c1)N1CCNc2nc(C(F)(F)F)ccc2C1 | 100 nM | 41 nM | – | –
12 | O=C(Cc1cccc(OC2CCCCC2)c1)N1CCNc2nc(C(F)(F)F)ccc2C1 | 8.7 nM | 8.1 nM | 4.4 | –
13 | CC(C)(C)c1ccc(C(=O)N2Cc3ccc(C(F)(F)F)nc3Nc3ccccc32)cc1 | > 10000 nM | > 10000 nM | – | –
14 | CC(C)(C)c1ccc(CC(=O)N2Cc3ccc(C(F)(F)F)nc3Nc3ccccc32)cc1 | 227 nM | 48 nM | – | –
15 | O=C(Cc1ccc(Oc2ccccc2)cc1)N1Cc2ccc(C(F)(F)F)nc2Nc2ccccc21 | > 10000 nM | 368 nM | – | –
16 | O=C(Cc1cccc(Oc2ccccc2)c1)N1Cc2ccc(C(F)(F)F)nc2Nc2ccccc21 | 46 nM | 25 nM | – | –
17 | O=C(Cc1cccc(Oc2ccc(F)cc2)c1)N1CCNc2nc(C(F)(F)F)ccc2C1 | 2.7 nM | 3.6 nM | 4.6 | –
18 | Cc1ccc(Oc2cccc(CC(=O)N3CCNc4nc(C(F)(F)F)ccc4C3)c2)cc1 | 1 nM | 1.3 nM | > 4.8 | –
19 | O=C(Cc1cccc(Oc2ccccn2)c1)N1CCNc2nc(C(F)(F)F)ccc2C1 | 244 nM | 254 nM | 3.2 | –

More lines, main results first:

Row | EC50 [1] | EC50 [2] | logD [3] | SMILES | also measured
20 | 106 nM | 156 nM | 3.2 | O=C(Cc1cccc(Oc2cccnc2)c1)N1CCNc2nc(C(F)(F)F)ccc2C1 | –
21 | 621 nM | 977 nM | 3.3 | O=C(Cc1cccc(Oc2ccncc2)c1)N1CCNc2nc(C(F)(F)F)ccc2C1 | –
22 | 19 nM | 12 nM | 4.1 | O=C(Cc1cccc(Oc2ccccc2)c1)N1CCNc2nc(C(F)(F)F)ccc2C1CO (stereo not given) | –
23 | 2260 nM | 1560 nM | – | O=C(O)C1c2ccc(C(F)(F)F)nc2NCCN1C(=O)Cc1cccc(Oc2ccccc2)c1 (stereo not given) | –
24 | 11 nM | 11 nM | – | O=C(Cc1cccc(Oc2ccccc2)c1)N1CCNc2nc(C(F)(F)F)ccc2C1CCO (stereo not given) | –
25 | 15 nM | 13 nM | 1.2 | O=C(O)CC1c2ccc(C(F)(F)F)nc2NCCN1C(=O)Cc1cccc(Oc2ccccc2)c1 (stereo not given) | –
26 | 3.4 nM | 1.6 nM | 1.2 | O=C(O)C[C@@H]1c2ccc(C(F)(F)F)nc2NCCN1C(=O)Cc1cccc(Oc2ccccc2)c1 | –
27 | 3120 nM | 2070 nM | 1.2 | O=C(O)C[C@H]1c2ccc(C(F)(F)F)nc2NCCN1C(=O)Cc1cccc(Oc2ccccc2)c1 | –
28 | 2.7 nM | 1.7 nM | 1.2 | O=C(O)C[C@@H]1c2ccc(C(F)(F)F)nc2NCCN1C(=O)Cc1cccc(Oc2ccc(F)cc2)c1 | –
29 | 62 nM | 17 nM | 0.9 | CC(C)COc1cccc(CC(=O)N2CCNc3nc(C(F)(F)F)ccc3[C@H]2CC(=O)O)c1 | Kp at 2.5 h [4]: 0.043; half-life [5]: 3.7 h; remaining at 0.5 h [6]: 70%; AUC [7]: 390 ng·h/mL; Cmax [8]: 360 ng/mL; fraction unbound [9]: 0.033; solubility [10]: 40 µg/mL (≈ 85.9 µM); solubility [11]: 810 µg/mL (≈ 1740 µM)
30 | 3.5 nM | 1.7 nM | 0.3 | Cc1ccc(Oc2cccc(CC(=O)N3CCNc4nc(C(F)(F)F)ccc4[C@H]3CC(=O)O)c2)cn1 | Kp at 2.5 h [4]: 0.002; half-life [5]: 2.6 h; remaining at 0.5 h [6]: 94%; AUC [7]: 200 ng·h/mL; Cmax [8]: 90 ng/mL; fraction unbound [9]: 0.046; solubility [10]: 960 µg/mL (≈ 1920 µM); solubility [11]: 950 µg/mL (≈ 1900 µM)
31 | 12.2 nM | 8.5 nM | 4.5 | O=C(Cc1cccc(Oc2ccccc2)c1)N1CCNc2nc(C(F)(F)F)ccc2C1 | Kp at 2.5 h [4]: 0.72; half-life [5]: 0.82 h; remaining at 0.5 h [6]: 0.7%; AUC [7]: 41 ng·h/mL; Cmax [8]: 60 ng/mL; fraction unbound [9]: 0.0067; solubility [10]: 11 µg/mL (≈ 25.7 µM); solubility [11]: 5.1 µg/mL (≈ 11.9 µM)
32 | 1380 nM | 4380 nM | – | O=C(Nc1cccc(Oc2ccccc2)c1)N1CCNc2nc(C(F)(F)F)ccc2C1 | –
33 | 3.5 nM | 6.9 nM | 4.5 | O=C(Cc1cccc(Oc2ccccc2F)c1)N1CCNc2nc(C(F)(F)F)ccc2C1 | –
34 | 8.7 nM | 6.8 nM | 4.8 | O=C(Cc1cccc(Oc2cccc(F)c2)c1)N1CCNc2nc(C(F)(F)F)ccc2C1 | –
